Assays:
[1] = melting temperature; fluorescence melt of hairpins on a sequencing array, two-state fit, raised by 9.35 °C to match UV melts; conditions: sodium 0.088 M
Outline: (§1)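 Folding enthalpy and melting temperature come from bootstrapped two-state fits to Cy3 fluorescence of library hairpins carrying annealed Cy3 and quencher oligos on a sequenced MiSeq flow cell. Imaging was done in 50 mM Na-HEPES pH 8.0, 25 mM NaCl, stepping by 2.5 °C up to 60 °C, and signals were normalised to pre-quench Cy3 and to control constructs. Results of four replicates were combined by inverse variance, and fitted temperatures were raised by 9.35 °C to match UV melts.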

[2] = folding enthalpy; higher = less favourable; fluorescence melt of hairpins on a sequencing array, two-state fit; conditions: sodium 0.088 M
Outline: as §1

Sequence | Tm [1] [°C] | folding enthalpy [2] [kcal/mol]
GCTGGCCGAAAGGCGAGC (((.(((....))).))) | 66.5 | -26.3
GCTGGCGAAAGCCACAGC ((((((....)))..))) | 49.5 | -13.9
GCTGGCGAAAGCCAGAGC ((((((....)))..))) | 63.3 | -9.92
GCTGGCGAAAGCCTAAGC ((((((....)))..))) | 51.5 | -16.5
GCTGGCGGAAACGTCAGC ((((.((....)).)))) | 61.2 | -43.2
GCTGGGAAACCAGC (((((....))))) | 65.4 | -29.9
GCTGGGACGAAAGTCAGC (((..(((....)))))) | 46.3 | -19.3
GCTGGGCGAAAGCACTGC ((.(.((....)).).)) | 61.3 | -29.4
GCTGGGCGAAAGCCCCGC ((.((((....)))).)) | 58.5 | -16.1
GCTGGGCGAAAGCCTGGC ((..(((....)))..)) | 60.9 | -24.5
GCTGGGCGAAAGCGAAGC (((..((....))..))) | 47.5 | -20
GCTGGGCGAAAGCTGAGC (((..((....))..))) | 49.3 | -21
GCTGGGGAAACCCAGC ((((((....)))))) | 69.3 | -37.5
GCTGGTCGAAAGACTAGC (((.(((....))).))) | 57.6 | -43.2
GCTGGTGGAAACACCGGC ((.((((....)))).)) | 62.6 | -36.1
GCTGGTGGAAACGCTAGC (((.(.(....).).))) | 41.2 | -26.8
GCTGTAGCGAAAGCTAGC (((..(((....)))))) | 46.4 | -14
GCTGTAGGAAACTGCAGC ((((.((....)).)))) | 52.6 | -43.3
GCTGTAGGAAACTGTAGC (((..((....))..))) | 29.2 | -11.7
GCTGTATCGAAAGATAGC (((..(((....)))))) | 33.7 | -18.4
GCTGTCGAAAGACAAAGC ((((((....)))..))) | 48.9 | -23.9
GCTGTCGAAAGACCAAGC ((((((....)))..))) | 38.9 | -19.5
GCTGTCGAAAGACGAAGC ((((((....)))..))) | 44.3 | -18.4

Sequence | Tm [1] [°C] | folding enthalpy [2] [kcal/mol]
GCTGTCGGAAACGACGGC ((.((((....)))).)) | 64 | -34.2
GCTGTCGGAAACGATGGC ((..(((....)))..)) | 47.8 | -33.5
GCTGTCGGAAACGGCAGC ((((.((....)).)))) | 63 | -47.7
GCTGTGCGAAAGCACTGC ((.((((....)))).)) | 68.1 | -24.1
GCTGTGCGAAAGCCAAGC (((..((....))..))) | 46.2 | -19.2
GCTGTGCGAAAGCCTAGC (((..((....))..))) | 44.3 | -18.2
GCTGTGGGAAACCACGGC ((.((((....)))).)) | 58.8 | -36.2
GCTGTGGGAAACTACGGC ((.((.(....).)).)) | 42.6 | -31.6
GCTGTGTCGAAAGACAGC (((..(((....)))))) | 48.9 | -17.3
GCTGTTGGAAACAGCAGC ((((.((....)).)))) | 63 | -12.4
GCTGTTGGAAACGACAGC (((((.(....).))))) | 54.7 | -40.7
GCTTAACCGAAAGGTAGC (((..(((....)))))) | 42.2 | -19
GCTTAAGAAATTAAGC ((((((....)))))) | 43.5 | -26.4
GCTTACGAAAGTAAAAGC ((((((....)))..))) | 41.7 | -27.5
GCTTACGAAAGTAAGC ((((((....)))))) | 68.9 | -31.8
GCTTACGAAAGTAGCAGC ((((((....)))..))) | 38.1 | -18.4
GCTTACGAAAGTAGGAGC ((((((....)))..))) | 35 | -25.3
GCTTACGCGAAAGCGAGC (((..(((....)))))) | 43 | -12.7
GCTTACGGAAACGTAAAC (.(((((....))))).) | 33.3 | -17.9
GCTTACGGAAACGTGAGC (((.(((....))).))) | 52.6 | -43.4
GCTTACTCGAAAGAGAGC (((..(((....)))))) | 30.1 | -14.5
GCTTAGCGAAAGCATAGC (((..((....))..))) | 45.7 | -16.8
GCTTAGCGAAAGCCCAGC (((..((....))..))) | 33.4 | -11.5

Sequence | Tm [1] [°C] | folding enthalpy [2] [kcal/mol]
GCTTAGCGAAAGCCGAGC (((..((....))..))) | 42 | -15.8
GCTTAGCGAAAGCGTAGC (((..((....))..))) | 61.3 | -28.9
GCTTAGCGAAAGCTACGC ((.((((....)))).)) | 51.9 | -22.4
GCTTAGCGAAAGCTAGGC ((.((((....)))).)) | 60.4 | -28.3
GCTTAGCGAAAGCTCTGC ((..(((....)))..)) | 37.8 | -16.4
GCTTAGCGAAAGCTTTGC ((..(((....)))..)) | 44.3 | -14.8
GCTTATACGAAAGTAAGC (((..(((....)))))) | 37.4 | -21.5
GCTTATGGAAACATAAGC (((((((....))))))) | 56 | -40.6
GCTTCAGGAAACTGAAAC (.(((((....))))).) | 31.5 | -15
GCTTCCCGAAAGGGAGC (((.(((....)))))) | 57.1 | -22.3
GCTTCCGAAAGGACAGC ((((((....))).))) | 47.8 | -24.4
GCTTCCGAAAGGATAGC ((((((....))).))) | 48.7 | -24.9
GCTTCCGGAAACGAAAGC ((((.((....)).)))) | 43 | -29.7
GCTTCGCGAAAGCAGAGC (((..((....))..))) | 48.3 | -18.2
GCTTCGCGAAAGCGGGGC ((..(((....)))..)) | 57.9 | -18.5
GCTTCGCGAAAGCGTCGC ((..(((....)))..)) | 41.4 | -15.6
GCTTCGCGAAAGCGTTGC ((..(((....)))..)) | 47.2 | -20.3
GCTTCGCGAAAGCTATGC ((.(.((....)).).)) | 43.5 | -13.4
GCTTCGGGAAACCAAAGC ((((.((....)).)))) | 41.1 | -28.7
GCTTCGGGAAACCGAGGC ((.((((....)))).)) | 53.5 | -42.3
GCTTCGTCGAAAGACAGC (((..(((....)))))) | 34.5 | -11.5
GCTTCTGAAAAGAAGC ((((((....)))))) | 60 | -31.9
GCTTCTGGAAACAGAAAC (.(((((....))))).) | 32.2 | -17.7

Sequence | Tm [1] [°C] | folding enthalpy [2] [kcal/mol]
GCTTGAACGAAAGTTAGC (((..(((....)))))) | 36.1 | -13.7
GCTTGCACGAAAGTGAGC (((..(((....)))))) | 44.4 | -17.3
GCTTGCGAAAGCAACAGC ((((((....)))..))) | 44.4 | -11.4
GCTTGCGAAAGCACAAGC ((((((....)))..))) | 45.3 | -16.1
GCTTGCGAAAGCACTAGC ((((((....)))..))) | 33.8 | -12.7
GCTTGCGAAAGCAGTAGC ((((((....)))..))) | 45.7 | -17.8
GCTTGCGAAAGCATAGC ((((((....))).))) | 55.3 | -18.9
GCTTGCGAAAGCATGAGC ((((((....)))..))) | 52.6 | -22.9
GCTTGCTCGAAAGAGAGC (((..(((....)))))) | 49.1 | -21.3
GCTTGGACGAAAGTCAGC (((..(((....)))))) | 42.1 | -16.7
GCTTGGCGAAAGCAAGGC ((.(.((....)).).)) | 45.6 | -14.9
GCTTGGCGAAAGCCATGC ((.((((....)))).)) | 65.4 | -27.2
GCTTGGCGAAAGCCCTGC ((..(((....)))..)) | 40.2 | -13.6
GCTTGGCGAAAGCCGTGC ((..(((....)))..)) | 53.4 | -15.3
GCTTGGCGAAAGCGCAGC (((..((....))..))) | 43.5 | -12.8
GCTTGGCGAAAGCTGAGC (((..((....))..))) | 56.2 | -22.3
GCTTGGGAAACCAAGC ((((((....)))))) | 62.7 | -35.7
GCTTGGGGAAACCTAGGC ((.(.((....)).).)) | 32.3 | -23.5
GCTTGGGGAAACTCAGGC ((.((.(....).)).)) | 36.6 | -18.2
GCTTGTACGAAAGTAAGC (((..(((....)))))) | 37.7 | -24.9
GCTTGTCCGAAAGGAAGC (((..(((....)))))) | 36.1 | -17.7
GCTTGTCGAAAGACCAGC (((.(((....))).))) | 47.9 | -26.7

— the array DNA melting data of Ke et al. (doi:10.1101/2024.01.08.574731)
